Experimental data published in publication PMC3988618 (Messenger (Los Angeles, Calif. : Print), 2012).
Values belong to the molecule of their own block, whether it stands above or below them.

Columns and labels:
type 1 InsP3R (InsP3R1) = type 1 InsP3R (InsP3R1) (Mus musculus, UniProt P11881); assay: Inhibition of Ins; assay type: cell-based; settings: for IC50: read-out: Ins P3R antagonism IC50 (inhibition of Ins(1,4,5)P3-induced Ca2+ release), permeabilized L15 fibroblasts overexpressing InsP3R1, Ca2+ release induced by 250 nM Ins(1,4,5)P3
Chain of type 1 InsP3R (InsP3R1) (P11881 whole entry): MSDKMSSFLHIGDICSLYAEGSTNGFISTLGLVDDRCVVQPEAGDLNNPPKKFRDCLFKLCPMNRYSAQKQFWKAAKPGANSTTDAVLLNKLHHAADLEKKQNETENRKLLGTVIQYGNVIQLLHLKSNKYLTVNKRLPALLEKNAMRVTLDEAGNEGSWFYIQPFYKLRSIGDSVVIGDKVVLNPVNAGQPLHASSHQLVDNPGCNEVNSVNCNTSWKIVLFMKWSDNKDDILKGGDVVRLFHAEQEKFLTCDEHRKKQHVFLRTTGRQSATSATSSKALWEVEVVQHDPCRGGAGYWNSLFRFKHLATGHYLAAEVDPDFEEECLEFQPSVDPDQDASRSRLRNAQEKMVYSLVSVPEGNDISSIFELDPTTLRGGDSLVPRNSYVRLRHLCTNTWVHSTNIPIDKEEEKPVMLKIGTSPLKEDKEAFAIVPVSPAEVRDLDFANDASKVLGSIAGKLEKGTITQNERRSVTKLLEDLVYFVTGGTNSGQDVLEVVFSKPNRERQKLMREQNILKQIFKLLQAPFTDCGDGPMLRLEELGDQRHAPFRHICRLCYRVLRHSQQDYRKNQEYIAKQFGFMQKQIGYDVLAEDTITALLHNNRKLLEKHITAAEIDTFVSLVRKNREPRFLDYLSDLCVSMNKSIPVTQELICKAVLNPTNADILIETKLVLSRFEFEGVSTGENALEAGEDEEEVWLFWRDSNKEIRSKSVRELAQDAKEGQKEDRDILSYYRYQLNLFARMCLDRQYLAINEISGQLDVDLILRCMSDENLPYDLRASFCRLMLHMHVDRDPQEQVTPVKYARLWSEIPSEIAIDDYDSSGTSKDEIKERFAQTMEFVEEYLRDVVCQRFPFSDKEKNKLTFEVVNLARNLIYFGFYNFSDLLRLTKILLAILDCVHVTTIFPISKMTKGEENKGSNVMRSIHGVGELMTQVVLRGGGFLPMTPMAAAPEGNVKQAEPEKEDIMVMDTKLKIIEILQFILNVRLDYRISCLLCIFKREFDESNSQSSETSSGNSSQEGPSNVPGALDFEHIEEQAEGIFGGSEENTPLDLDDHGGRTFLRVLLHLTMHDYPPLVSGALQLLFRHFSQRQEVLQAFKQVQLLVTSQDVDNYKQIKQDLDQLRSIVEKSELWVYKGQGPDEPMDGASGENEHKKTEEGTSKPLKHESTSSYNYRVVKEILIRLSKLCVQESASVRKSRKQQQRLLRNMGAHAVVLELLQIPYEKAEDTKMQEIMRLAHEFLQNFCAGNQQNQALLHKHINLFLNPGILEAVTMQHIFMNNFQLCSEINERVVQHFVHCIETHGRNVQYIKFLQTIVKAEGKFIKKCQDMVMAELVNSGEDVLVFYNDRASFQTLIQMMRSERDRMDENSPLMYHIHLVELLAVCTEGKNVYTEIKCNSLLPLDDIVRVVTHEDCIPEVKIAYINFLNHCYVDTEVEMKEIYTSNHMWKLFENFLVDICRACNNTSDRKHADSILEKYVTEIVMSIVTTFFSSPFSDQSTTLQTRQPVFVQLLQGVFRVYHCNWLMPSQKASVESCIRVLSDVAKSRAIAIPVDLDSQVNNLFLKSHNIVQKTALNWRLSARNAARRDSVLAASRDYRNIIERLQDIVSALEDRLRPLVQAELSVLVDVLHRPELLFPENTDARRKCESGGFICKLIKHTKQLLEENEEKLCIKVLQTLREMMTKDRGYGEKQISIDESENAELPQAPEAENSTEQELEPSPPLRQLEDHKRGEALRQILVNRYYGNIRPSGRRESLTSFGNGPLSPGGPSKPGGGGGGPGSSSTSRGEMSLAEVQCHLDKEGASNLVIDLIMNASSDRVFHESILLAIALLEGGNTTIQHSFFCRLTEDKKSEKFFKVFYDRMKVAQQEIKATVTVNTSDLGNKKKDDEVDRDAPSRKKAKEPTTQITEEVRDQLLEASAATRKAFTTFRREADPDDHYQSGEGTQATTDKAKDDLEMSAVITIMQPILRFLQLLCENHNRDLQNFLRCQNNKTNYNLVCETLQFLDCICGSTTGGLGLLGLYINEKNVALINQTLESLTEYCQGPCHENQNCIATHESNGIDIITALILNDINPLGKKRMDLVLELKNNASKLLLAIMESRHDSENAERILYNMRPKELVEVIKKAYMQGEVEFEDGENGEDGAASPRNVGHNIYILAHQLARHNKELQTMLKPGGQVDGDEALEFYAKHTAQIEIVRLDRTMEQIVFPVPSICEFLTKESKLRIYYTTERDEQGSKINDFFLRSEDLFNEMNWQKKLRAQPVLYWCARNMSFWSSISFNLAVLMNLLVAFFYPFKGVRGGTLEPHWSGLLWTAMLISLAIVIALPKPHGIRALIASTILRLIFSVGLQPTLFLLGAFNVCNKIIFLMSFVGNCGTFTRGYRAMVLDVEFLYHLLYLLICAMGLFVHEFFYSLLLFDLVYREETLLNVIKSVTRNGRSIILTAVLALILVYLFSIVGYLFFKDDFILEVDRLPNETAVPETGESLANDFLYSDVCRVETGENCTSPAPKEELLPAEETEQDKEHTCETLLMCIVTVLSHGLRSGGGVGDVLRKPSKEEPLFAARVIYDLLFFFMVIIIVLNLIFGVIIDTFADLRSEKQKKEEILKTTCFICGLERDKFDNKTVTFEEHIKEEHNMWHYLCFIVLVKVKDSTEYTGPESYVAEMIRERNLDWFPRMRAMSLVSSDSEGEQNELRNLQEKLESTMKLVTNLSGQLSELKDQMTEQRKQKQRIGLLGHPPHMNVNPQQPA
Summary of the method: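 Mouse InsP3R1-overexpressing L15 fibroblasts, confluent (days 6–8), saponin-permeabilized (40 μg ml−1, 10 min); stores loaded 45 min with 150 nM free 45Ca2+, ATP, NaN3, pH 6.8; 30 °C. Efflux with 1 mM EGTA plus 10 μM thapsigargin, sampled every 2 min; Ins(1,4,5)P3 given 2 min, compound 6 min around it. Release taken as fractional loss over basal leak; Hill fits; 3–4 experiments in duplicate.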

InsP3R [1] = settings: bovine adrenal cortex microsomes; ref Poitras, 1993; cited from earlier work
InsP3R [2] = settings: ref Vandeput, 2007; cited from earlier work
[3] = molecular target: T1, human type I Ins(1,4,5)P3 5-phosphatase (Homo sapiens, UniProt Q14642); assay: Ins; assay type: biochemical; settings: ratio of IC50 values
T1 sequence (Q14642 1-412): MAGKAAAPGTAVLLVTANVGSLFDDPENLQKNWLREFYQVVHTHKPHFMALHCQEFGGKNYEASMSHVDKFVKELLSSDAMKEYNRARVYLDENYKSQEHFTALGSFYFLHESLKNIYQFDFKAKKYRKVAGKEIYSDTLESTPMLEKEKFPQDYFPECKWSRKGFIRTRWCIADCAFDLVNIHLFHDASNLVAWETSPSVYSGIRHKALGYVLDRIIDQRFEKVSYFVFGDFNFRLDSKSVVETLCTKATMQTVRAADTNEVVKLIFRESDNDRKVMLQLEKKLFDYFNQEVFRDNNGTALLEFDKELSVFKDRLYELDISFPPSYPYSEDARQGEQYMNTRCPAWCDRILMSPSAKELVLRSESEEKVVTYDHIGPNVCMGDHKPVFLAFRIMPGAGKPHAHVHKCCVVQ
Summary of the method: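 Recombinant human type I Ins(1,4,5)P3 5-phosphatase; inhibition by test compound read by malachite green phosphate detection with 1.0 μmol Ins(1,4,5)P3 substrate.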

Kd (type 1 InsP3R (InsP3R1); read-out: apparent Kd for Ins(1,4,5)P3 at the receptor, absence of (8), Lineweaver-Burk plot of Ca2+ release): 400 nM
SMILES: O=P(O)(O)O[C@@H]1[C@H](O)[C@H](O)[C@@H](OP(=O)(O)O)[C@H](OP(=O)(O)O)[C@H]1O [Compound 1, Myo-inositol 1,4,5-trisphosphate, reference compound]

SMILES: O=P(O)(O)Oc1ccc(OP(=O)(O)O)c(OP(=O)(O)O)c1 [Compound 2, Benzene 1,2,4-trisphosphate]
Blocking of [3H]Ins(1,4,5)P3 binding, fold weaker than Ins(1,4,5)P3 (InsP3R [1]): ~10,000 fold

IC50 (type 1 InsP3R (InsP3R1)): 417 nM
SMILES: O=P(O)(O)Oc1cc(OP(=O)(O)O)cc(-c2c(OP(=O)(O)O)cc(OP(=O)(O)O)cc2OP(=O)(O)O)c1 [Compound 4, biphenyl 2,3′,4,5′,6-pentakisphosphate, reference compound]
IC50 as Ins(1,4,5)P3 receptor antagonist (InsP3R [2]): low micromolar range

5-phosphatase inhibition, fold more potent than (10) [3]: ≥ 20 fold
5-phosphatase inhibition, times better than (4) [3]: ~4 times
Mode of inhibition at the InsP3R (type 1 InsP3R (InsP3R1); 200 nM compound at various Ins(1,4,5)P3 concentrations, Lineweaver-Burk plot): competitive inhibitor
Effect on Ins(1,4,5)P3-induced Ca2+ release (type 1 InsP3R (InsP3R1); 200 nM compound, low (0.1 μM) Ins(1,4,5)P3, not at high (3 μM) Ins(1,4,5)P3): strongly inhibited
IC50 (type 1 InsP3R (InsP3R1)): 187 nM
SMILES: O=P(O)(O)Oc1cc(OP(=O)(O)O)c(-c2cc(OP(=O)(O)O)c(OP(=O)(O)O)cc2OP(=O)(O)O)cc1OP(=O)(O)O [Compound 8, 2,2′,4,4′,5,5′-Biphenylhexakisphosphate]

5-phosphatase inhibition, fold weaker than (8) [3]: 7 fold
IC50 (type 1 InsP3R (InsP3R1)): 380 nM
SMILES: O=P(O)(O)Oc1cc(OP(=O)(O)O)c(OP(=O)(O)O)cc1OCCOc1cc(OP(=O)(O)O)c(OP(=O)(O)O)cc1OP(=O)(O)O [Compound 9]

IC50 (type 1 InsP3R (InsP3R1)): > 5000 nM
Inhibition of Ca2+ release (type 1 InsP3R (InsP3R1); up to 10 μM compound, 250 nM Ins(1,4,5)P3): ineffective
SMILES: O=P(O)(O)Oc1ccc(OCCOc2ccc(OP(=O)(O)O)c(OP(=O)(O)O)c2)cc1OP(=O)(O)O [Compound 10]
